Test results reported in ChEMBL document CHEMBL3585278, “Effect of deuteration on metabolism and clearance of Nerispirdine (HP184) and AVE5638” (Bioorg Med Chem, 2015).
Values belong to the compound of their own block, whether it stands above or below them.

Assays:
Liver microsome [1] = experiment: Clearance in human liver microsomes assessed as initial mean metabolism rate at 5 uM at protein concentration of 0.25 mg/ml measured per mg protein up to 30 mins by LC-MS/MS analysis; assay type: ADME; details: 0.5 h
Summary of the method: (§1)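 Human liver microsomes at 0.25, 0.5 or 1 mg protein/mL were incubated with 5 µM substrate (parent or d14 analogue). Aliquots taken at several times up to 30 min were assayed by LC–MS/MS for parent and N-depropylated metabolite. Initial mean metabolism rate was given as nmol/min/mg protein.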

[2] = Tmax in Sprague-Dawley rat at 20 mg/kg, po by LC-MS/MS analysis; assay type: ADME, organism-based; details: in vivo
Summary of the method: (§2)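 Male Sprague–Dawley rats (5 per compound) received 20 mg/kg orally of parent or d14 analogue. Plasma was sampled at several times up to 48 h and assayed by LC–MS/MS. Tmax is reported with a range; Cmax, AUClast, AUC and t1/2 were derived from plasma concentration–time data.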

Hepatocyte [3] = experiment: Drug metabolism in human hepatocytes assessed as N-(3-fluoropyridin-4-yl)-3-methyl-1H-indol-1-amine formation at 2 to 10 uM up to 24 hrs by LC-MS/MS analysis; assay type: ADME, cell-based
Summary of the method: (§3)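 Plated human hepatocytes (two preparations) were incubated with parent or d14 analogue at 2 or 10 µM. Aliquots taken at several times up to 24 h were assayed by LC–MS/MS for parent, N-depropylated metabolite and carboxylic acid metabolite. Clearance was expressed as mL/h per 10^6 cells.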

Liver microsome [4] = experiment: Clearance in human liver microsomes assessed as initial mean metabolism rate at 5 uM at protein concentration of 0.5 mg/ml measured per mg protein up to 30 mins by LC-MS/MS analysis; assay type: ADME; details: 0.5 h; summary of the method: as §1
Hepatocyte [5] = experiment: Clearance in human hepatocytes at 2 uM measured per 10^6 cells up to 24 hrs by LC-MS/MS analysis; assay type: ADME, cell-based; summary of the method: as §3
Rattus norvegicus [6] = experiment: In vivo drug metabolism in Sprague-Dawley rat assessed as N-(3-fluoropyridin-4-yl)-3-methyl-1H-indol-1-amine formation at 20 mg/kg, po up to 48 hrs by LC-MS/MS analysis; assay type: ADME, organism-based
Summary of the method: (§4)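 Male Sprague–Dawley rats, 5 per compound, were dosed orally at 20 mg/kg with parent or d14 analogue. Plasma collected at several times up to 48 h was analysed by LC–MS/MS for parent, N-depropylated metabolite and carboxylic acid metabolite, giving concentration–time profiles.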

[7] = Cmax in Sprague-Dawley rat at 20 mg/kg, po by LC-MS/MS analysis; assay type: ADME, organism-based; set-up: dose 20 mg/kg, route oral; details: in vivo; summary of the method: as §2
Rattus norvegicus [8] = experiment: In vivo drug metabolism in Sprague-Dawley rat assessed as (3-Fluoro-pyridin-4-yl)-(3-methyl-indol-1-yl)-amine-d7 formation at 20 mg/kg, po up to 48 hrs by LC-MS/MS analysis; assay type: ADME, organism-based; summary of the method: as §4
[9] = Half-life in Sprague-Dawley rat at 20 mg/kg, po by LC-MS/MS analysis; assay type: ADME, organism-based; details: in vivo; summary of the method: as §2
Liver microsome [10] = experiment: Drug metabolism in human liver microsomes assessed as N-(3-fluoropyridin-4-yl)-3-methyl-1H-indol-1-amine formation at 5 uM up to 30 mins by LC-MS/MS analysis
Liver microsome [11] = experiment: Clearance in human liver microsomes assessed as initial mean metabolism rate at 5 uM at protein concentration of 1 mg/ml measured per mg protein up to 30 mins by LC-MS/MS analysis; assay type: ADME; details: 0.5 h; summary of the method: as §1
[12] = AUC in Sprague-Dawley rat at 20 mg/kg, po by LC-MS/MS analysis; assay type: ADME, organism-based; details: in vivo; summary of the method: as §2
Hepatocyte [13] = experiment: Clearance in human hepatocytes at 10 uM measured per 10^6 cells up to 24 hrs by LC-MS/MS analysis; assay type: ADME, cell-based; summary of the method: as §3
[14] = AUClast in Sprague-Dawley rat at 20 mg/kg, po by LC-MS/MS analysis; assay type: ADME, organism-based; set-up: dose 20 mg/kg, route oral, time 0 - last; details: in vivo; summary of the method: as §2
Liver microsome [15] = experiment: Drug metabolism in human liver microsomes assessed as 1-(3-fluoropyridin-4-ylamino)-1H-indole-3-carboxylic acid-d4 formation at 5 uM up to 30 mins by LC-MS/MS analysis
Rattus norvegicus [16] = experiment: In vivo drug metabolism in Sprague-Dawley rat assessed as 1-(3-fluoropyridin-4-ylamino)-1H-indole-3-carboxylic acid-d4 formation at 20 mg/kg, po up to 48 hrs by LC-MS/MS analysis; assay type: ADME, organism-based; summary of the method: as §4
Hepatocyte [17] = experiment: Drug metabolism in human hepatocytes assessed as 1-(3-fluoropyridin-4-ylamino)-1H-indole-3-carboxylic acid-d4 formation at 2 to 10 uM up to 24 hrs by LC-MS/MS analysis; assay type: ADME, cell-based; summary of the method: as §3
Rattus norvegicus [18] = experiment: In vivo drug metabolism in Sprague-Dawley rat assessed as 1-(3-fluoropyridin-4-ylamino)-1H-indole-3-carboxylic acid formation at 20 mg/kg, po up to 48 hrs by LC-MS/MS analysis; assay type: ADME, organism-based; summary of the method: as §4
Hepatocyte [19] = experiment: Drug metabolism in human hepatocytes assessed as 1-(3-fluoropyridin-4-ylamino)-1H-indole-3-carboxylic acid formation at 2 to 10 uM up to 24 hrs by LC-MS/MS analysis; assay type: ADME, cell-based; summary of the method: as §3
Hepatocyte [20] = experiment: Drug formation in human hepatocytes treated with Nerispirdine at 2 to 10 uM up to 24 hrs by LC-MS/MS analysis; assay type: ADME, cell-based; summary of the method: as §3
Liver microsome [21] = experiment: Drug formation in human liver microsomes treated with Nerispirdine at 5 uM up to 30 mins by LC-MS/MS analysis
Rattus norvegicus [22] = experiment: In vivo drug formation in Sprague-Dawley rat treated with Nerispirdine at 20 mg/kg, po up to 48 hrs by LC-MS/MS analysis; assay type: ADME, organism-based; summary of the method: as §4
Liver microsome [23] = experiment: Drug formation in human liver microsomes treated with (3-Fluoro-pyridin-4-yl)-(3-methyl-indol-1-yl)-propylamine-d14 formation at 5 uM up to 30 mins by LC-MS/MS analysis
Hepatocyte [24] = experiment: Drug formation in human hepatocytes treated with (3-Fluoro-pyridin-4-yl)-(3-methyl-indol-1-yl)-propylamine-d14 at 2 to 10 uM up to 24 hrs by LC-MS/MS analysis; assay type: ADME, cell-based; summary of the method: as §3
Rattus norvegicus [25] = experiment: In vivo drug formation in Sprague-Dawley rat treated with (3-Fluoro-pyridin-4-yl)-(3-methyl-indol-1-yl)-propylamine-d14 at 20 mg/kg, po up to 48 hrs by LC-MS/MS analysis; assay type: ADME, organism-based; summary of the method: as §4
Liver [26] = experiment: Drug metabolism in human liver S9 fraction assessed as metabolic reaction rate at 1 uM measured up to 3 hrs by LC-MS/MS analysis; assay type: ADME, subcellular; details: s9, 3 h
Summary of the method: (§5)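 Human liver S9 fraction, liver microsomes or hepatocytes were incubated with substrate or its deuterated analogue at 1 and 10 µM, with or without an NADPH-generating system. Substrate depletion over time was followed. Reaction rate was given as nmol/min/mg for S9 and microsomes, and nmol/min per 10^6 cells for hepatocytes.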

Liver microsome [27] = experiment: Drug metabolism in human liver microsomes assessed as metabolic reaction rate at 10 uM measured up to 3 hrs by LC-MS/MS analysis; assay type: ADME; summary of the method: as §5
Liver [28] = experiment: Drug metabolism in human liver S9 fraction assessed as metabolic reaction rate at 10 uM measured up to 3 hrs by LC-MS/MS analysis; assay type: ADME, subcellular; details: s9, 3 h; summary of the method: as §5
Liver microsome [29] = experiment: Drug metabolism in human liver microsomes assessed as metabolic reaction rate at 1 uM measured up to 3 hrs by LC-MS/MS analysis; assay type: ADME; summary of the method: as §5
Hepatocyte [30] = experiment: Drug metabolism in human hepatocytes assessed as metabolic reaction rate at 1 uM measured per 10^6 cells up to 3 hrs by LC-MS/MS analysis; assay type: ADME, cell-based; summary of the method: as §5
Hepatocyte [31] = experiment: Drug metabolism in human hepatocytes assessed as metabolic reaction rate at 10 uM measured per 10^6 cells up to 3 hrs by LC-MS/MS analysis; assay type: ADME, cell-based; summary of the method: as §5

metabolism rate (Liver microsome [1]): 1.15 nmol/min/mg | Tmax [2]: 1 h | Drug metabolism (Hepatocyte [3]): metabolite_detected | metabolic rate (Liver microsome [4]): 0.346 nmol/min/mg | CLint (Hepatocyte [5]): 0.415 mL/h/10^6 cells | Drug metabolism (Rattus norvegicus [6]): metabolite_detected | Cmax [7]: 822 ng/mL | Drug metabolism (Rattus norvegicus [8]): metabolite_detected | half-life [9]: 10.2 h | Drug metabolism (Liver microsome [10]): metabolite_detected | metabolic rate (Liver microsome [11]): 0.253 nmol/min/mg | AUC [12]: 4180 ng·h/mL | CLint (Hepatocyte [13]): 0.2 mL/h/10^6 cells | AUC(0-t) [14]: 4070 ng·h/mL
Compound: CCCN(c1ccncc1F)n1cc(C)c2ccccc21 [NERISPIRDINE]

metabolism rate (Liver microsome [1]): 0.42 nmol/min/mg | Drug metabolism (Liver microsome [15]): metabolite_notdetected | Tmax [2]: 0.5 h | Drug metabolism (Rattus norvegicus [16]): metabolite_detected | metabolic rate (Liver microsome [4]): 0.638 nmol/min/mg | CLint (Hepatocyte [5]): 0.572 mL/h/10^6 cells | Drug metabolism (Hepatocyte [17]): metabolite_detected | Cmax [7]: 971 ng/mL | Drug metabolism (Rattus norvegicus [18]): metabolite_detected | Drug metabolism (Hepatocyte [19]): metabolite_detected | half-life [9]: 11.1 h | metabolic rate (Liver microsome [11]): 0.217 nmol/min/mg | AUC [12]: 3800 ng·h/mL | CLint (Hepatocyte [13]): 0.196 mL/h/10^6 cells | AUC(0-t) [14]: 3670 ng·h/mL
Compound: [2H]c1cc2c(C([2H])([2H])[2H])c([2H])n(N(c3ccncc3F)C([2H])([2H])C([2H])([2H])C([2H])([2H])[2H])c2c([2H])c1[2H]

Drug metabolism (Hepatocyte [20]): metabolite_detected | Drug metabolism (Liver microsome [21]): metabolite_detected | Drug metabolism (Rattus norvegicus [22]): metabolite_detected
Compound: Cc1cn(Nc2ccncc2F)c2ccccc12

Drug metabolism (Liver microsome [23]): metabolite_detected | Drug metabolism (Hepatocyte [24]): metabolite_detected | Drug metabolism (Rattus norvegicus [25]): metabolite_detected
Compound: [2H]c1cc2c(C([2H])([2H])[2H])c([2H])n(Nc3ccncc3F)c2c([2H])c1[2H]

Drug metabolism (Hepatocyte [24]): metabolite_detected | Drug metabolism (Rattus norvegicus [25]): metabolite_detected
Compound: [2H]c1cc2c(C(=O)O)c([2H])n(Nc3ccncc3F)c2c([2H])c1[2H]

Drug metabolism (Liver [26]): 0.0219 nmol/min/mg | Drug metabolism (Liver microsome [27]): 0.0215 nmol/min/mg | Drug metabolism (Liver [28]): 0.0238 nmol/min/mg | Drug metabolism (Liver microsome [29]): 0.0201 nmol/min/mg | Drug metabolism (Hepatocyte [30]): 0.0143 nmol/min/10^6 cells | Drug metabolism (Hepatocyte [31]): 0.016 nmol/min/10^6 cells
Compound: NCc1cccc(C2CCN(C(=O)c3ccc(C#Cc4ccccc4F)o3)CC2)c1

Drug metabolism (Hepatocyte [20]): metabolite_detected | Drug metabolism (Rattus norvegicus [22]): metabolite_detected
Compound: O=C(O)c1cn(Nc2ccncc2F)c2ccccc12

Drug metabolism (Liver [26]): 0.0081 nmol/min/mg | Drug metabolism (Liver microsome [27]): 0.0045 nmol/min/mg | Drug metabolism (Liver [28]): 0.0043 nmol/min/mg | Drug metabolism (Liver microsome [29]): 0.0048 nmol/min/mg | Drug metabolism (Hepatocyte [30]): 0.0143 nmol/min/10^6 cells | Drug metabolism (Hepatocyte [31]): 0.0081 nmol/min/10^6 cells
Compound: [2H]C([2H])(N)c1cccc(C2CCN(C(=O)c3ccc(C#Cc4ccccc4F)o3)CC2)c1
